The values below come from ChEMBL document CHEMBL1629505, “Antiarrhythmic, serotonin antagonist and antianxiety activities of novel substituted thiophene derivatives synthesized from 2-amino-4,5,6,7-tetrahydro-N-phenylbenzo[b]thiophene-3-carboxamide” (Eur J Med Chem, 2010).

One data set has as its system Mus musculus. Kind of data set: Antianxiety activity in ip dosed Albino mouse assessed as increase in locomotor activity after 30 mins relative to Diazepam. The class given is functional.
Data set [1] in a line: Acute toxicity in rat. In kind it is organism-based. To be noted: in vivo.
For a further data set, the system named is Rattus norvegicus. Kind of data set: Antiarrhythmic activity in aconitine-intoxicated iv dosed Ivanovas rat assessed as inhibition of ventricular dysfunction. The class given is functional, Heart. The essentials: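 Male Ivanovas rats (300–350 g) were anaesthetised with urethane 1.25 g/kg ip. Compound was given iv at 5 mg/kg 5 min before saphenous vein infusion of aconitine ([…], 0.1 ml/min). Lead II ECG was recorded every 30 s. Read-out was aconitine per 100 g causing ventricular extrasystoles, tachycardia and fibrillation versus untreated controls. Used 24 rats/compound; Student's t-test.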

Regarding `N#Cc1c(NC(=S)NC(=O)c2ccccc2)sc2c1CCCC2`, in the data set on Mus musculus, the Ratio was 10. In data set [1], the LD50 worked out at 175 mg/kg. The LD100 increase with Rattus norvegicus came to 84%.

For `COc1cccc(NC(=O)c2c(N)sc3c2CCCC3)c1`, the Ratio with Mus musculus stood at 4. In data set [1], this compound showed an LD50 of 121 mg/kg.

As for `COc1cccc(-n2nnc3sc4c(c3c2=O)CCCC4)c1`, in the data set with Mus musculus, the Ratio was determined as 4. The median lethal dose (LD50) in data set [1] was determined as 124 mg/kg. Also, the LD100 increase in the data set with Rattus norvegicus was determined as 75%.

For `N#Cc1c(N)sc2c1CCCC2`, in the data set with Mus musculus, the Ratio was found to be 1. Also, the LD50 in data set [1] stood at 152 mg/kg.

Consider `N#Cc1c(NC(=O)CCl)sc2c1CCCC2`, for which the Ratio with Mus musculus stood at 3. Further, in data set [1], the 50% lethal dose (LD50) was 194 mg/kg. For the same compound, in the data set on Rattus norvegicus, the LD100 increase came to 73.1%.

As to `COc1cccc(-n2c(=S)[nH]c3sc4c(c3c2=O)CCCC4)c1`, the Ratio in the data set on Mus musculus is 3. This compound registered an LD50 in data set [1] of 210 mg/kg. In addition, the LD100 increase with Rattus norvegicus is on record as 76%.

For `COc1cccc(NC(=O)c2c(NC(=O)c3ccccc3)sc3c2CCCC3)c1`, the Ratio in the data set on Mus musculus came out at 2. The compound further had a median lethal dose (LD50) in data set [1] of 236 mg/kg. Besides, in the data set with Rattus norvegicus, the LD100 increase was found to be 67.9%.

With `COc1cccc(NC(=O)c2c(NC(=O)/C=C/c3ccccc3)sc3c2CCCC3)c1`, the Ratio in the data set on Mus musculus worked out at 5. This compound displayed an LD50 in data set [1] of 276 mg/kg. The LD100 increase with Rattus norvegicus is recorded as 74.6%.

As for `COc1cccc(-n2c(-c3ccccc3)nc3sc4c(c3c2=O)CCCC4)c1`, the Ratio with Mus musculus came to 5. In addition, the LD50 in data set [1] was found to be 136 mg/kg. For the same compound, in the data set on Rattus norvegicus, the LD100 increase turned out to be 70.1%.

In the case of `COc1cccc(-n2c(/C=C/c3ccccc3)nc3sc4c(c3c2=O)CCCC4)c1`, the Ratio in the data set with Mus musculus is 7. This compound yielded an LD50 in data set [1] of 243 mg/kg. The LD100 increase in the data set with Rattus norvegicus was determined as 82%.

Regarding `N#Cc1c(NC(=O)/C=C/c2ccccc2)sc2c1CCCC2`, in the data set with Mus musculus, the Ratio turned out to be 5. The compound further came in with an LD50 in data set [1] of 186 mg/kg. For the same compound, the LD100 increase in the data set on Rattus norvegicus stood at 77.5%.

With `N=c1oc(-c2ccccc2)nc2sc3c(c12)CCCC3`, in the data set on Mus musculus, the Ratio worked out at 3. Besides, the LD50 in data set [1] is 224 mg/kg. In the data set on Rattus norvegicus, the LD100 increase amounted to 68.15%.

For `N=c1oc(/C=C/c2ccccc2)nc2sc3c(c12)CCCC3`, the Ratio in the data set on Mus musculus is listed as 6. The compound also had a median lethal dose (LD50) in data set [1] of 244 mg/kg. Besides, the LD100 increase in the data set on Rattus norvegicus amounted to 80.1%.

For the compound `N#Cc1c(-n2c(O)csc2=N)sc2c1CCCC2`, the Ratio in the data set on Mus musculus turned out to be 12. In data set [1], the LD50 is 274 mg/kg. In addition, in the data set with Rattus norvegicus, the LD100 increase is listed as 82.1%.

As for `N#Cc1c(N2C(=O)C=CC2=O)sc2c1CCCC2`, the Ratio in the data set with Mus musculus was 3. Besides, in data set [1], the LD50 stood at 234 mg/kg.

As to `N=c1c2c3c(sc2nc(S)n1C(=O)c1ccccc1)CCCC3`, the Ratio in the data set with Mus musculus is recorded as 5. For the same compound, the LD50 in data set [1] came out at 221 mg/kg. Also, the LD100 increase in the data set on Rattus norvegicus stood at 84.3%.

As for `N#Cc1c(/N=C/c2ccccc2)sc2c1CCCC2`, the Ratio in the data set with Mus musculus was found to be 2. Also, the LD50 in data set [1] amounted to 246 mg/kg. In addition, in the data set on Rattus norvegicus, the LD100 increase is recorded as 73.6%.

Take `N#Cc1c(N2C(=S)N=C(c3ccccc3)OC2c2ccccc2)sc2c1CCCC2` (centres undefined): the Ratio in the data set with Mus musculus is 16. In data set [1], this compound yielded an LD50 of 297 mg/kg. The LD100 increase with Rattus norvegicus was determined as 84%.

`O=C1CC2(CCCC2)CC(=O)N1CCCCN1CCN(c2ncccn2)CC1` [BUSPIRONE]: the LD50 in data set [1] amounted to 113 mg/kg.

For `CCN(CC)CC(=O)Nc1c(C)cccc1C` [LIDOCAINE], in the data set on Rattus norvegicus, the LD100 increase amounted to 65%.

Take `CCN(CC)CCNC(=O)c1ccc(N)cc1` [PROCAINAMIDE]: the LD100 increase in the data set with Rattus norvegicus was determined as 65%.

Usually LD50 stands for the dose at which mortality reaches 50%. The low end stands for greater toxicity, the high end for lower toxicity.
